Assay results taken from the EternaBench riboswitch data.

System: MS2 coat protein
Test: apparent Kd, MS2 coat protein; higher = weaker binding; RNA-MaP array; FMN 200 µM where present
Procedure, shortened: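 Stalled E. coli RNA polymerase transcribed each design on Illumina sequencing-chip clusters. The clusters were titrated with SNAP-549-labelled MS2 coat protein, starting at 0.7 or 1.5 nM and doubling up to 3 µM, first without ligand and then with constant ligand, in 100 mM Tris-HCl pH 7.5, 80 mM KCl, 4 mM MgCl2, BSA, DTT, yeast tRNA and Tween-20. Green signal was normalised to red-channel RNA signal and to the control-cluster median Fmax. The apparent Kd is the median of filtered binding-curve fits made for each cluster.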

[1] = designed as: OFF switch for flavin mononucleotide, no ligand
[2] = ligand present: flavin mononucleotide, designed as: OFF switch for flavin mononucleotide
[3] = designed as: ON switch for flavin mononucleotide, no ligand
[4] = ligand present: flavin mononucleotide, designed as: ON switch for flavin mononucleotide

| Sequence | apparent Kd [1] | apparent Kd [2] | apparent Kd [3] | apparent Kd [4] |
| --- | --- | --- | --- | --- |
| GGACAGCGAGGAUAUACGUGUACGUUAUCCUCUAUGGGUCAACAUGAGGAUCACCCAUGUAGAAGGCGCAUAAU | 19.4 nM | 28.1 nM |  |  |
| GGACAUGUCGUCUACAUGAGGAUCACCCAUGUCGAUAGACAUGAGGAUAUCGAUAAGAAUUGUAUCGAGAAGGCAUGCAGGUCC |  |  | 19.8 nM | 21.6 nM |
| GGACCACAUCAGGAUAUGACUAGCUUCGGCUAGUCAGAAGGGAUGACAUGAGGAUCACCCAUGUGAUCAGGUCC | 77.5 nM | 127 nM |  |  |
| GGACCUCCUGAGGAUAUUGUAUCACCUGAUUGAUAAGAAGGCAGAACAUGAGGAUCACCCAUGUGGGUACUCGG | 168 nM | 145 nM |  |  |
| GGACGACACAUGAACAUGAGGAUCACCCAUGUAACUAGACAUGAGGAUAUGGAUCCUAAUUGGAUCCAGAAGGCAUGGUCGUCC |  |  | 179 nM | 31.7 nM |
| GGACGGAAAGUGAGGAUAUGCUCUACCUCGGUAGAGCAGAAGGCACAUGAGGAUCACCCAUGUGAUUGCUGUUC | 27.1 nM | 261 nM |  |  |
| GGACGUAAAGAGAAGGGCUACUGGUUGAAACCUGCGGCCUCUGGAACAUGAGGAUCACCCAUGUAGCAGGAUAUCUUUGCAUCA | 180 nM | 14.7 nM |  |  |
| GGACGUCACAUCUACAUGAGGAUCACCCAUGUCUCUUGAGAUGAGGAUAUGUAUACGAAUCGUUUAUAGAAGGCAUGGACGUCC |  |  | 348 nM | 325 nM |
| GGACGUCACAUUCACAUGAGGAUCACCCAUGUCAAAAGACAUGAGGAUAUGGAUCCUAAUUGGAUCCAGAAGGCAUGGACGUCC |  |  | 1140 nM | 70.6 nM |
| GGACGUCUCAUUAACAUGAGGAUCACCCAUGUCGAUAGACAUGAGGAUAUGGAUCCGAAUCGGAUCCAGAAGGCAUGGACGUCC |  |  | 1170 nM | 72.4 nM |
| GGACGUGACAUUAACAUGAGGAUCACCCAUGUCAAAAGACAUGAGGAUAUGGAUCCGAAAAGGAUCCAGAAGGCAUGCACGUCC |  |  | 587 nM | 37.1 nM |
| GGAGAGUUCACAGGAUAUCAUGGGUAGUUAUUUUGAGAAGGGUGAACAAGGAACAUGAGGAUCACCCAUGUAUCCUGGAAGGGC |  |  | 39.9 nM | 60.5 nM |
| GGAGCACACAUUAACAUGAGGAUCACCCAUGUCACAAGACAUGAGGAUAUGGAUCCGAAAAGGAUCCAGAAGGCAUGGUGCUCC |  |  | 657 nM | 28 nM |
| GGAGCCAGCACCGAGGAUAUUCAUAUUAAAACAUGAGGAUCACCCAUGUAGGCCAGAAGGCCUUGGGAGAAGGCGGACUGGCUCG |  |  | 206 nM | 11.4 nM |
| GGAGCCGGCACCGAGGAUAUUCAUAUUAAAACAUGAGGAUCACCCAUGUAGCUCGAAAGAGCUUGGGAGAAGGCGGAUCGGCUCG |  |  | 840 nM | 43.1 nM |
| GGAGCUACAACCGACGGAUAGAUGCAGGAUAUGCUCACAUGAGGAUCACCCAUGUGCUGAAACUGGCAGAAGGGUAUCACCGCC |  |  | 7.83 nM | 4.59 nM |
| GGAGCUCAUCAAUACAUGAGGAUCACCCAUGUCGAAUGAUAUGAGGAUAUGCAUCGGAAAACGAUGUAGAAGGCAUAGAGCUCC |  |  | 15.3 nM | 6.63 nM |
| GGAGGACAUCAAUACAUGAGGAUCACCCAUGUCGAAUGAUAUGAGGAUAUGCAUCGGAAAACGAUGUAGAAGGCAUAGUCCUCC |  |  | 15.1 nM | 6.06 nM |
| GGAUAGGACAGAGGAUAUACAGAUAGGAUCUACUAUCAAACAGUCCUUACAUGAGGAUCACCCAUGUAGAAGGCUGUCCUAUCG | 19.4 nM | 87.4 nM |  |  |
| GGAUAGGACAGAGGAUAUACGUGCUAGAGAUACUAGCAAAAUUCCCUCACAUGAGGAUCACCCAUGUAGAAGGCUGUCCUAUCG | 5.68 nM | 49.6 nM |  |  |
| GGAUAGGACAGAGGAUAUACGUGCUAGAGAUACUAGCAAAAUUUCCUCACAUGAGGAUCACCCAUGUAGAAGGCUGUCCUAUCU | 45.2 nM | 882 nM |  |  |

| Sequence | apparent Kd [1] | apparent Kd [2] | apparent Kd [3] | apparent Kd [4] |
| --- | --- | --- | --- | --- |
| GGAUAGGACAGAGGAUAUACGUGCUAGAGAUACUAGCAAAAUUUCCUCACAUGAGGAUCACCCAUGUAGAAGGCUGUCCUCUCG | 18 nM | 409 nM |  |  |
| GGAUAGUGAGGAUAUCGAUGUUAGGAGGAGUAGAUAGGAGGCGAGAAGGCACAUGAGGAUCACCCAUGUAUGGA | 58.7 nM | 45.5 nM |  |  |
| GGAUAUAUGAAGGGCGAACGCGCACAUGAGGAUCACCCAUGUAGAAGGCGGUCCGCAACGCGGAUCGAGGAUAUAUAGUAUACG | 19.1 nM | 17.3 nM |  |  |
| GGAUAUAUUACAUGAGGAUCACCCAUGUCAGAACGGGUAAUCAGAAGGUACUAUUAGAGAAAGAGUAAGGAUAUGAUUAUAUCC |  |  | 801 nM | 165 nM |
| GGAUCAUGAGGAUAUCGAGGUUAGUACAUGAGGAUCACCCAUGUUAUCCAGGUCUCGUUUCGAGAAGGCAUGAUCC | 21.5 nM | 29.9 nM |  |  |
| GGAUCCAACACAGGAUAUGCUGGACUUUGUCCAGCAGAAGGGUGAAGAACAUGAGGAUCACCCAUGUGGAUCCAUACAUUUAAU |  |  | 254 nM | 15.7 nM |
| GGAUCGAAUGUCAGGAUAUGCUGGUCCUUGGAUCAGCAGAAGGGACAUGAGGAUCACCCAUGUGACGACGGUCC | 64.7 nM | 503 nM |  |  |
| GGAUCGUAUGUCAGGAUAUACCACUGGAUACAGUGGUAGAAGGGACAUGAGGAUCACCCAUGUCCUAUCGAUCC | 13 nM | 16.6 nM |  |  |
| GGAUGACAAAGUCAUCCAAUACGAACAUGAGGAUCACCCAUGUAGGAUAUGCUUCUCAAAGAGAAGCAGAAGGACAUGUGUCUU | 28.7 nM | 158 nM |  |  |
| GGAUGACAAAGUCAUCCUAAACGAACAUGAGGAUCACCCAUGUAGGAUAUGCAACUCAAAGAGUUGCAGAAGGACAUGUGCCUU | 37.2 nM | 230 nM |  |  |
| GGAUGACAAAGUCAUCCUAUUCGAACAUGAGGAUCACCCAUGUAGGAUAUGCAACUCAAAGAGUUGCAGAAGGACAUGUGCCUU | 30.9 nM | 153 nM |  |  |
| GGAUGACAAAGUCAUCCUUAACGAACAUGAGGAUCACCCAUGUAGGAUAUGGUACUCAAAGAGUACCAGAAGGACAUGUGCCUU | 34.3 nM | 203 nM |  |  |
| GGAUGAUUAAUAGGAUAUUAUUUGUAAAAUGGUUAAGAAGGAUUAAUGAUUUAAACGACCAGAUACAUGAGGAUCACCCAUGUA |  |  | 24.4 nM | 21.9 nM |
| GGAUGCCGCUCAGGAUAUGUGGGUUGUCUAGUAUUUAGAUUCCACAUGAGGAUCACCCAUGUAACACAGAAGGGAGAUGGUGAU |  |  | 214 nM | 22.7 nM |
| GGAUGGACCCAGAAGGGCAGAUCCCGAGGAAUUUGAGAUGAGCGGAUAUGUAGGAUAUGGGUGGACAUGAGGAUCACCCAUGUC |  |  | 176 nM | 42.6 nM |
| GGAUGGGACAGAGGAUAUACGUGCUAGAGAUACUAGCAAAAUUUCCUCACAUGAGGAUCACCCAUGUAGAAGGCUGUCCUAUCG | 15.2 nM | 513 nM |  |  |
| GGAUGUCAAAGACAUCCAAUUCGAACAUGAGGAUCACCCAUGUAGGAUAUGCUACUCAAAGAGUAGCAGAAGGACAUGUGCUUU | 36.6 nM | 183 nM |  |  |
| GGAUUACAUGAGGAUCACCCAUGUGAGGAUAUCGAUGUCCUCAAUGAAGUGCGGGACUCGAGAAGGCACUUGGA | 78.5 nM | 108 nM |  |  |
| GGAUUGAAUGAGGAUAUCGUAUUAGGUGUAAUGCGAGAAGGCAUGACAUGAGGAUCACCCAUGUAGUGUGGGUU | 509 nM | 772 nM |  |  |
| GGAUUUACUGAGGAUAUUGCAUUACCCGAUUGAUAAGAAGGCAGAACAUGAGGAUCACCCAUGUGGGUAGUCAA | 17.4 nM | 16.4 nM |  |  |
